According to ChEMBL document CHEMBL4359870, “Identification of a new family of pyrazolo[3,4-d]pyrimidine derivatives as multitarget Fyn-Blk-Lyn inhibitors active on B- and T-lymphoma cell lines” (Eur J Med Chem, 2019):
Converted amounts (≈) assume the structure as drawn. The source made the active and inactive calls. The calls are words filed in the database; no cut-off is given here.

Columns and labels:
[1] = Membrane retention of compound at 500 uM after 5 hrs by UV/LC-MS analysis based GI-PAMPA assay relative to control; type: ADME
Method in brief: (§1)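 GI-PAMPA run with donor compound at 500 µM final, diluted from 1 mM DMSO into pH 7.4 25.0 mM phosphate buffer. Filter coated with 1% (w/v) phosphatidylcholine in dodecane. Acceptor was 50% v/v DMSO/phosphate buffer. Incubated 5 h at r.t. with gentle shaking. Donor and acceptor wells quantified by UV/LC-MS peak area. Papp and membrane retention calculated by equation, in triplicate.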

DOHH-2 = assay: Antiproliferative activity against human DOHH2 cells assessed as reduction in cell viability after 72 hrs by MTT assay; details: DOHH-2, 72 h
HuT78 [2] = assay: Antiproliferative activity against human HUT78 cells assessed as reduction in cell viability after 72 hrs by MTT assay; details: HuT78, 72 h
[3] = Metabolic stability in human liver microsomes assessed as compound remaining at 50 uM after 1 hr by UV/LC-MS analysis relative to control; type: ADME, Microsome; details: read-out: Stability
Method in brief: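 Human liver microsomes at 0.2 mg/mL with NADPH regenerating system, compound at 50 µM in pH 7.4 25 mM phosphate buffer, 37 °C for 1 h. Quenched with acetonitrile, then supernatant dried and taken up in methanol. Unmetabolized percentage measured by UV/LC-MS. Mean of at least three experiments.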

H9 = assay: Antiproliferative activity against human H9 cells assessed as reduction in cell viability after 72 hrs by MTT assay; details: H9, 72 h
SU-DHL-6 = assay: Antiproliferative activity against human SUDHL6 cells assessed as reduction in cell viability after 72 hrs by MTT assay; details: SU-DHL-6, 72 h
HH = assay: Antiproliferative activity against human HH cells assessed as reduction in cell viability after 72 hrs by MTT assay
[4] = biological target: Tyrosine-protein kinase Fyn (Homo sapiens, UniProt P06241); assay: Inhibition of recombinant full length N-terminal His6 tagged human FYN expressed in baculovirus infected sf21 cells using KVEKIGEGTYGVVYK as substrate in presence of [gamma33P]ATP by scintillation counting method
Method in brief: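 Fyn radiometric assay with 250 µM Src-peptide, 100 µM ATP plus γ-33P ATP, 0.00087% NP-40, 10-50 ng enzyme, 10% DMSO, 30 °C for 10 min. ID50 taken from velocity fits. Ki derived assuming ATP-competitive binding, with ATP Km 102 µM.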

Farage = assay: Antiproliferative activity against human Farage cells assessed as reduction in cell viability after 72 hrs by MTT assay
[5] = biological target: Tyrosine-protein kinase Blk (Homo sapiens, UniProt P51451); assay: Inhibition of BLK (unknown origin) using KVEKIGEGTYGVVYK as substrate in presence of [gamma33P]ATP as substrate in presence of [gamma33P]ATP by scintillation counting method
SU-DHL-8 [6] = assay: Antiproliferative activity against human SUDHL8 cells assessed as reduction in cell viability after 72 hrs by MTT assay; details: SU-DHL-8, 72 h
FEPD [7] = assay: Antiproliferative activity against human FEPD cells assessed as reduction in cell viability after 72 hrs by MTT assay
[8] = Apparent permeability of compound at 500 uM after 5 hrs by UV/LC-MS analysis based GI-PAMPA assay; type: ADME; method in brief: as §1
[9] = Aqueous solubility of compound at 1 mg after 24 hrs by LC-MS/MS analysis; type: physicochemical; details: water
Method in brief: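 Solid compound (1 mg) shaken in 1 mL water at 20 °C for 24 h, then filtered through 0.45 µm nylon. Dissolved concentration measured by LC-MS-MS against a methanol calibration curve, in triplicate. Mean of at least three experiments.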

[10] = biological target: Tyrosine-protein kinase Lyn (Homo sapiens, UniProt P07948); assay: Inhibition of LYN (unknown origin) using KVEKIGEGTYGVVYK as substrate in presence of [gamma33P]ATP as substrate in presence of [gamma33P]ATP by scintillation counting method
Method in brief: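 Lyn radiometric assay with 200 µM Src-peptide, 40 µM ATP plus γ-33P ATP, 0.0013% NP-40, 10-50 ng enzyme, 10% DMSO, 30 °C for 10 min. ID50 taken from velocity fits. Ki derived assuming ATP-competitive binding, with ATP Km 39.9 µM.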

SU-DHL-8 [11] = assay: Induction of cell cycle arrest in human SUDHL8 cells assessed as accumulation at sub-G0 phase at 5 to 10 uM after 72 hrs by 7AAD staining based assay; type: functional
FEPD [12] = assay: Induction of cell cycle arrest in human FEPD cells assessed as accumulation at sub-G0 phase at 5 to 10 uM after 72 hrs by 7AAD staining based assay; type: functional
HuT78 [13] = assay: Induction of cell cycle arrest in human HUT78 cells assessed as accumulation at sub-G0 phase at 5 to 10 uM after 72 hrs by 7AAD staining based assay; type: functional

Chain of Tyrosine-protein kinase Fyn (P06241 whole entry): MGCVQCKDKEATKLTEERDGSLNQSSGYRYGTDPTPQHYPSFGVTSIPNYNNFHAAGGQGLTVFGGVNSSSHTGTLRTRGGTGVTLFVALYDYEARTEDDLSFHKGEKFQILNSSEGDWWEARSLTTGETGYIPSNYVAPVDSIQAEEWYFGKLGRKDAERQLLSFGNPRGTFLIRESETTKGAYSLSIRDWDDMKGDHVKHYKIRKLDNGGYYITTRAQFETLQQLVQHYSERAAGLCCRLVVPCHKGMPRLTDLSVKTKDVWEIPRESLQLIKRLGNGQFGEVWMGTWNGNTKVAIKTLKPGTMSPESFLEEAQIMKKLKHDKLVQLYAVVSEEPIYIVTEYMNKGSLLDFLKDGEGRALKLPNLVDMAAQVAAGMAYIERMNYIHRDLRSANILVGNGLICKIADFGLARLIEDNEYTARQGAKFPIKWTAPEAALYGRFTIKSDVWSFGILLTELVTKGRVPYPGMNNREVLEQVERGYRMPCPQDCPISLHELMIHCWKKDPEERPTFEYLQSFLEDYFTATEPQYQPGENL
Chain of Tyrosine-protein kinase Lyn (P07948 whole entry): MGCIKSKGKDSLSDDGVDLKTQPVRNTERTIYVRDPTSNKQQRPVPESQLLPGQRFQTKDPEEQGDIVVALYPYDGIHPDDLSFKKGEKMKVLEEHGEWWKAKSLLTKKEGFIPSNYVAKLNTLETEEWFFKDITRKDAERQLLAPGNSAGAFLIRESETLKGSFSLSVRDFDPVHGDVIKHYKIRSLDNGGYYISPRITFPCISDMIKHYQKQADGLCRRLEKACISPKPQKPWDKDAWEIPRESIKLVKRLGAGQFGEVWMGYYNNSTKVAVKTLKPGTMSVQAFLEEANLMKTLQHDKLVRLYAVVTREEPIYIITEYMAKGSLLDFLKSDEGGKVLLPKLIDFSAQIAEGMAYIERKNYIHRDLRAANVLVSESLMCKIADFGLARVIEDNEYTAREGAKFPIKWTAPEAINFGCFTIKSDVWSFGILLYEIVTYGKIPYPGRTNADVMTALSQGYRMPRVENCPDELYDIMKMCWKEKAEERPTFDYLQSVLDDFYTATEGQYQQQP
Chain of Tyrosine-protein kinase Blk (P51451 whole entry): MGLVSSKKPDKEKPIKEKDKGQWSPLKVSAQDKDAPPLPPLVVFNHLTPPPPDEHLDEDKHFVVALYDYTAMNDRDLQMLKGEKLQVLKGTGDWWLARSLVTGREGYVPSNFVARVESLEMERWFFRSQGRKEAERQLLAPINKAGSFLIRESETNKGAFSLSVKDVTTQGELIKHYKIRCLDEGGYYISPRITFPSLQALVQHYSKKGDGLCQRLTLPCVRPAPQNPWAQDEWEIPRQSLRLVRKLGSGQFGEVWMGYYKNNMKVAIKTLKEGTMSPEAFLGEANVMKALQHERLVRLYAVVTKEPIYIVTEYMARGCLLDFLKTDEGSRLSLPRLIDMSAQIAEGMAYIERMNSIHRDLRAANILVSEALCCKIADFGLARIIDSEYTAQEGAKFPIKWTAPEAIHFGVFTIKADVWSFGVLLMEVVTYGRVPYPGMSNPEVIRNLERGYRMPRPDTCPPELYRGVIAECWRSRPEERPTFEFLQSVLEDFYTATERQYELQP

For `Nc1ncnc2c1c(-c1ccc(Cl)cc1)nn2CC(Cl)c1ccccc1` (stereo not drawn), the R% [1] was 70.4%, the IC50 (DOHH-2) was 11.4 µM and the IC50 (HuT78 [2]) was > 100 µM. It also gave a remaining at 1 h, 50 µM [3] of 85.2%, an IC50 (H9) of 13.6 µM and an IC50 (SU-DHL-6) of 21.5 µM. The IC50 (HH) was 13.9 µM, the Ki [4] was 0.16 µM and the IC50 (Farage) was 14.9 µM. The Ki [5] was 0.19 µM, the IC50 (SU-DHL-8 [6]) was 8.87 µM and the IC50 (FEPD [7]) was 15.8 µM. The Papp at 5 h, 500 µM [8] was 9.95 ×10⁻⁶ cm/s, the solubility at 24 h [9] was 0.01 µg/mL (≈ 0.026 µM) and the Ki [10] was 0.19 µM.

With `Cc1ccc(-c2nn(CC(Cl)c3ccccc3)c3ncnc(N)c23)cc1` (stereo not drawn) the IC50 (DOHH-2) was 11.8 µM, the IC50 (HuT78 [2]) was 11.1 µM and the IC50 (H9) was > 100 µM. The IC50 (SU-DHL-6) was 23.4 µM, the IC50 (HH) was 14.8 µM and the IC50 (Farage) was 19.2 µM. The IC50 (SU-DHL-8 [6]) was 12.1 µM and the IC50 (FEPD [7]) was > 100 µM.

In the case of `Cc1ccc(-c2nn(CCc3ccccc3)c3ncnc(N)c23)cc1`, the IC50 (DOHH-2) is reported as 9.74 µM, the IC50 (HuT78 [2]) is reported as > 100 µM and the IC50 (H9) is reported as > 100 µM. For the same compound, the IC50 (SU-DHL-6) was > 100 µM, the IC50 (HH) was 17.3 µM and the IC50 (Farage) was 16 µM. It also gave an IC50 (SU-DHL-8 [6]) of 37 µM and an IC50 (FEPD [7]) of 21.5 µM.

In the case of `Nc1ncnc2c1c(-c1ccc(Cl)cc1)nn2CCc1ccccc1`, the IC50 (DOHH-2) is reported as 11.8 µM, the IC50 (HuT78 [2]) is reported as > 100 µM and the IC50 (H9) is reported as > 100 µM. For the same compound, the IC50 (SU-DHL-6) was > 100 µM, the IC50 (HH) was 18.2 µM and the IC50 (Farage) was 18.6 µM. The IC50 (SU-DHL-8 [6]) was 36 µM and the IC50 (FEPD [7]) was 31.1 µM.

For `Nc1ncnc2c1c(-c1ccccc1Cl)nn2CC(Cl)c1ccccc1` (racemic), the IC50 (DOHH-2) was 26.6 µM, the IC50 (HuT78 [2]) was > 100 µM and the IC50 (H9) was 38.9 µM. The IC50 (SU-DHL-6) was > 100 µM, the IC50 (HH) was > 100 µM and the IC50 (Farage) was 51.5 µM. For the same compound, the IC50 (SU-DHL-8 [6]) was 18.4 µM and the IC50 (FEPD [7]) was 38.9 µM.

Work on `Nc1ncnc2c1c(-c1ccc(Br)cc1)nn2CC(Cl)c1ccccc1` (racemic) yielded an IC50 (DOHH-2) of 11 µM, an IC50 (HuT78 [2]) of 21.1 µM and an IC50 (H9) of 21.7 µM. The IC50 (SU-DHL-6) was 45.6 µM, the IC50 (HH) was 12.4 µM and the IC50 (Farage) was 13.6 µM. It also gave an IC50 (SU-DHL-8 [6]) of 11.8 µM and an IC50 (FEPD [7]) of 21.7 µM.

In the case of `Nc1ncnc2c1c(-c1cccc(Cl)c1)nn2CC(Cl)c1ccccc1` (racemic), the IC50 (DOHH-2) is reported as 27.4 µM, the IC50 (HuT78 [2]) is reported as > 100 µM and the IC50 (H9) is reported as 22.1 µM. The IC50 (SU-DHL-6) was > 100 µM, the IC50 (HH) was 43.1 µM and the IC50 (Farage) was 30.9 µM. For the same compound, the IC50 (SU-DHL-8 [6]) was 13.7 µM and the IC50 (FEPD [7]) was 24.9 µM.

Work on `Nc1ncnc2c1c(-c1ccc(I)cc1)nn2CC(Cl)c1ccccc1` (racemic) yielded an IC50 (DOHH-2) of 3.68 µM, an IC50 (HuT78 [2]) of 12 µM and an IC50 (H9) of 11.6 µM. For the same compound, the IC50 (SU-DHL-6) was 13.2 µM, the IC50 (HH) was 5.24 µM and the IC50 (Farage) was 12.6 µM. The IC50 (SU-DHL-8 [6]) was 11.5 µM and the IC50 (FEPD [7]) was 20.5 µM.

For `Nc1ncnc2c1c(-c1ccc(CO)cc1)nn2CC(Cl)c1ccccc1` (racemic), the R% [1] was 15.2%, the Activity (SU-DHL-8 [11]) was “Active” and the IC50 (DOHH-2) was 2.44 µM. For the same compound, the IC50 (HuT78 [2]) was 4.5 µM, the remaining at 1 h, 50 µM [3] was 85% and the IC50 (H9) was 3.42 µM. It also gave an IC50 (SU-DHL-6) of 9.29 µM, an IC50 (HH) of 2.4 µM and a Ki [4] of 0.12 µM. For the same compound, the IC50 (Farage) was 7.02 µM, the Activity (FEPD [12]) was “Active” and the IC50 (SU-DHL-8 [6]) was 6.14 µM. The IC50 (FEPD [7]) was 10.8 µM, the Activity (HuT78 [13]) was “Active” and the Papp at 5 h, 500 µM [8] was 10.8 ×10⁻⁶ cm/s. It also gave a solubility at 24 h [9] of 0.09 µg/mL (≈ 0.237 µM) and a Ki [10] of 0.19 µM.

Work on `CCc1ccc(-c2nn(CC(Cl)c3ccccc3)c3ncnc(N)c23)cc1` (racemic) yielded an IC50 (DOHH-2) of 21.2 µM, an IC50 (HuT78 [2]) of 58 µM and an IC50 (H9) of 24.2 µM. It also gave an IC50 (SU-DHL-6) of 29.7 µM, an IC50 (HH) of 21.1 µM and an IC50 (Farage) of 22.7 µM. It also gave an IC50 (SU-DHL-8 [6]) of 17.5 µM and an IC50 (FEPD [7]) of 21.5 µM.

In the case of `Nc1ncnc2c1c(-c1ccc(CO)cc1)nn2CC(O)c1ccccc1` (racemic), the IC50 (DOHH-2) is reported as 12.1 µM, the IC50 (HuT78 [2]) is reported as > 100 µM and the IC50 (H9) is reported as 22.3 µM. It also gave an IC50 (SU-DHL-6) of 34.2 µM, an IC50 (HH) of 17.3 µM and an IC50 (Farage) of 27 µM. The IC50 (SU-DHL-8 [6]) was 27.2 µM and the IC50 (FEPD [7]) was 26.5 µM.

For `CC(Cn1nc(-c2ccc(F)cc2)c2c(N)ncnc21)c1ccccc1` (racemic), the IC50 (DOHH-2) was 21.3 µM, the IC50 (HuT78 [2]) was > 100 µM and the IC50 (H9) was 18.8 µM. It also gave an IC50 (SU-DHL-6) of 22.9 µM, an IC50 (HH) of 11.8 µM and an IC50 (Farage) of 22.8 µM. The IC50 (SU-DHL-8 [6]) was 12.1 µM and the IC50 (FEPD [7]) was > 100 µM.

With `CC(Cn1nc(-c2ccc([N+](=O)[O-])cc2)c2c(N)ncnc21)c1ccccc1` (racemic) the IC50 (DOHH-2) was > 100 µM, the IC50 (HuT78 [2]) was > 100 µM and the IC50 (H9) was > 100 µM. For the same compound, the IC50 (SU-DHL-6) was > 100 µM, the IC50 (HH) was > 100 µM and the IC50 (Farage) was > 100 µM. For the same compound, the IC50 (SU-DHL-8 [6]) was > 100 µM and the IC50 (FEPD [7]) was > 100 µM.

With `CCCc1ccc(-c2nn(CC(Cl)c3ccccc3)c3ncnc(N)c23)cc1` (racemic) the IC50 (DOHH-2) was 4.38 µM, the IC50 (HuT78 [2]) was 9.9 µM and the IC50 (H9) was 4.74 µM. It also gave an IC50 (SU-DHL-6) of 31.1 µM, an IC50 (HH) of 48.5 µM and an IC50 (Farage) of 29.4 µM. It also gave an IC50 (SU-DHL-8 [6]) of 6.72 µM and an IC50 (FEPD [7]) of 29.2 µM.
